pIC50: −log10 of the molar value. Structures can show the parent of a compound that is named as a salt. Where two headings read alike, the source gives them in different places.
Experiments:
human κ opioid receptor [1] = target: T1, human κ opioid receptor (Homo sapiens, UniProt P41145); test: Opioid binding, [3H]U69,593, CHO membranes; conditions: ratio of Ki values μ/κ/δ
human κ opioid receptor [2] = target: T1, human κ opioid receptor; test: [35S]GTPγS binding assay, agonist properties, kappa; type: biochemical
human κ opioid receptor [3] = target: T1, human κ opioid receptor; conditions: cited from earlier work
human κ opioid receptor [4] = target: T1, human κ opioid receptor; test: [35S]GTPγS binding assay, inhibition of U50,488-stimulated binding, kappa; type: biochemical; conditions: read-out: Kappa (Antagonist) IC50; binding stimulated by 100 nM U50,488
Method in brief: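 Antagonist mode: membranes from CHO cells stably expressing human κ receptor, with 12 concentrations of test compound and 0.08 nM [35S]GTPγS. Buffer: 50 mM Tris-HCl pH 7.4, 3 μM GDP, 3 mM MgCl2, 0.2 mM EGTA, 100 mM NaCl. Incubated 60 min at 30°C. Nonspecific binding: 10 μM GTPγS. Filtered and counted. IC50 and Imax calculated. Three experiments in triplicate, mean ± SEM.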

human μ opioid receptor = human μ opioid receptor (Homo sapiens, UniProt P35372); test: [35S]GTPγS binding assay, agonist properties, mu; type: biochemical
Sequence of human μ opioid receptor (P35372 whole entry): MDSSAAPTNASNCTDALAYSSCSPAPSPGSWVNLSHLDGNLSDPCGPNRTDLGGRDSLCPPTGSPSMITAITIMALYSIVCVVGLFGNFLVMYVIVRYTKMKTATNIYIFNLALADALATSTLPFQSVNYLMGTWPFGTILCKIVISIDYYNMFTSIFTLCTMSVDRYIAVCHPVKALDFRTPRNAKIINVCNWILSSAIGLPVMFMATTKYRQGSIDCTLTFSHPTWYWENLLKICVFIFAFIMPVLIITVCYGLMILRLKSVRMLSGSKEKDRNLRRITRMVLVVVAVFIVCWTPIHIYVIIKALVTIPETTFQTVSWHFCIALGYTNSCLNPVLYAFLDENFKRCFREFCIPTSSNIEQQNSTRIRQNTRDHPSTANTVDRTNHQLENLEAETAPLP
Method in brief: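 CHO cells stably expressing human μ receptor, grown in DMEM with 10% FBS at 37°C, 5% CO2. Membranes incubated with 12 concentrations of test compound in 50 mM Tris-HCl pH 7.4, 3 μM GDP, 3 mM MgCl2, 0.2 mM EGTA, 100 mM NaCl, plus 0.08 nM [35S]GTPγS, 60 min, 30°C. Nonspecific: 10 μM GTPγS. Filtration, scintillation counting. EC50 and Emax calculated. Three experiments in triplicate.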

T1 sequence (P41145 whole entry): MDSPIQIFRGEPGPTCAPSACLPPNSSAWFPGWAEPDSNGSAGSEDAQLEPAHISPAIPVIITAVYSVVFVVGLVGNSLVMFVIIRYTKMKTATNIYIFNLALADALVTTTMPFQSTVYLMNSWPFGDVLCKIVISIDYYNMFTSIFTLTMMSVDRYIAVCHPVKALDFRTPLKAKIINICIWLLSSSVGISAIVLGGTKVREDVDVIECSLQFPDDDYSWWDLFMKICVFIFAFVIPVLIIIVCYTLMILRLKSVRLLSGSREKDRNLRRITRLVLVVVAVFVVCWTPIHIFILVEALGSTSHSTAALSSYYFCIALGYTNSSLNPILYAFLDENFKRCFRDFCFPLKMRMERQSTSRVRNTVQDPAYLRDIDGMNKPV

| SMILES | Selectivity μ : κ : δ (human κ opioid receptor [1]) | Functional character at κ receptor (full/partial agonist) (human κ opioid receptor [2]) | Selectivity μ : κ : δ (human κ opioid receptor [3]) | pIC50 (human κ opioid receptor [4]) | Functional character at μ receptor (full/partial agonist) (human μ opioid receptor) |
| --- | --- | --- | --- | --- | --- |
| C=CCN1CC[C@]23c4c5ccc(OC(=O)CCCCCCCCC(=O)Oc6ccc7c(c6)[C@@]68CCCC[C@@]6(O)[C@@H](C7)N(CC6CCC6)CC8)c4O[C@H]2C(=O)CC[C@@]3(O)[C@H]1C5 [Compound 15a, (5α)-17-Allyl-14-hydroxy-6-oxo-4,5-epoxymorphinan-3-yl-17-((−)-N-cyclobutylmethyl-14-hydroxyl-mophinan-3-yl) decanedioate.] | 3/1/130 | partial κ agonists | – | – | – |
| CO[C@@]12CCCC[C@@]13CCN(CC1CCC1)[C@@H]2Cc1ccc(O)cc13 [Compound 8, (−)-14-methoxybutorphanol] | 1/1/58 | partial κ agonists | – | – | – |
| C=CCN1CC[C@]23c4c5ccc(OC(=O)CCCCCCCCC(=O)Oc6ccc7c(c6)[C@@]68CCCC[C@@]6(OC)[C@@H](C7)N(CC6CCC6)CC8)c4O[C@H]2C(=O)CC[C@@]3(O)[C@H]1C5 [Compound 15c, (5α)-17-allyl-14-hydroxy-6-oxo-4,5-epoxymorphinan-3-yl-((−)-14-methoxyl-17-N-cyclobutylmethyl)morphinan-3-yl) decanedioate] | 4/1/280 | partial κ agonists | – | – | – |
| Nc1nc2cc3c(cc2s1)C[C@@H]1[C@@H]2CCCC[C@]32CCN1CC1CC1 [Compound 10, ATPM] | – | – | 31/1/592 | – | – |
| CO[C@@]12CCCC[C@@]13CCN(CC1CCC1)[C@@H]2Cc1ccc(OC(=O)CCCCCCCCC(=O)OCc2ccccc2)cc13 [Compound 13b, Benzyl (−)-14-methoxy-butorphanol-3-yl decanedioate] | 1/1/93 | partial κ agonists | – | – | – |
| c1c2c(cc3sc(NCCCCCCCCCCNc4nc5cc6c(cc5s4)C[C@@H]4[C@@H]5CCCC[C@]65CCN4CC4CC4)nc13)C[C@@H]1[C@@H]3CCCC[C@]23CCN1CC1CC1 [Compound 12, (−)-3,3′-(decane-1,10-diaminothiazolo)bis(cyclopropylmethyl)morphinan hydrochloride] | 9/1/140 | full κ agonists | – | < 5.00 | partial μ agonists |
| CO[C@@]12CCCC[C@@]13CCN(CC1CCC1)[C@@H]2Cc1ccc(OC(=O)CCCCCCCCC(=O)Oc2ccc4c(c2)[C@@]25CCCC[C@@]2(OC)[C@@H](C4)N(CC2CCC2)CC5)cc13 [Compound 9b, Bis((−)-14-methoxy-17-N-cyclobutylmethyl)morphinan-3-yl) decanedioate] | 1/1/50 | partial κ agonists | – | – | – |
| O=C(CCCCCCCCC(=O)Oc1ccc2c(c1)[C@@]13CCCC[C@H]1[C@@H](C2)N(CC1CCC1)CC3)Oc1ccc2c(c1)[C@@]13CCCC[C@H]1[C@@H](C2)N(CC1CCC1)CC3 [Compound 3] | – | – | 2/1/90 | – | – |
| O=C(/C=C/C(=O)Oc1ccc2c(c1)[C@@]13CCCC[C@H]1[C@@H](C2)N(CC1CCC1)CC3)Oc1ccc2c(c1)[C@@]13CCCC[C@H]1[C@@H](C2)N(CC1CCC1)CC3 [Compound 4] | – | – | 3/1/120 | – | – |
| O=C(CCCCCCCCC(=O)Nc1nc2cc3c(cc2s1)C[C@@H]1[C@@H]2CCCC[C@]32CCN1CC1CC1)Nc1nc2cc3c(cc2s1)C[C@@H]1[C@@H]2CCCC[C@]32CCN1CC1CC1 [Compound 11, Bis((−)-3-aminothiazolo-N-cyclopropyl-methylmorphinan)sebacamide hydrochloride] | 24/1/460 | full κ agonists | – | < 5.00 | partial μ agonists |
| O=C(CCCCCCCCC(=O)Oc1ccc2c(c1)[C@@]13CCCC[C@@]1(O)[C@@H](C2)N(CC1CCC1)CC3)Oc1ccc2c(c1)[C@@]13CCCC[C@H]1[C@@H](C2)N(CC1CCC1)CC3 [Compound 15b, ((−)-17-N-cyclobutylmethyl)morphinan-3-yl-((−)-14-hydroxyl-17-N-cyclobutylmethyl) morphinan-3-yl) decanedioate] | 1/1/110 | partial κ agonists | – | – | – |

Reference: paper PMC3095849 (Bioorganic & medicinal chemistry, 2011)
